Compounds with a hit are over-represented: about 1.6% of the library has one in this group of screens.
NR2E3 ag-1 = inhibitors of NR2E3-RetCOR corepressor binding, primary screen, NR2E3 agonist project, biochemical, TR-FRET, GST-NR2E3, biotin-RetCOR. Photoreceptor-specific nuclear receptor (Homo sapiens), Q9Y5X4. hit rate 0.12% among 320,000. 1536-well. inhibition of corepressor binding, % at 4.78 µM;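 active = percent inhibition above the cutoff of mean plus 3 SD of all tested compounds, set per screening campaign, cut at about 20% in these data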;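 also: 0% = DMSO wells and 100% = biotin wells as full block of FRET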
Target sequence (Q9Y5X4 whole entry, looked up): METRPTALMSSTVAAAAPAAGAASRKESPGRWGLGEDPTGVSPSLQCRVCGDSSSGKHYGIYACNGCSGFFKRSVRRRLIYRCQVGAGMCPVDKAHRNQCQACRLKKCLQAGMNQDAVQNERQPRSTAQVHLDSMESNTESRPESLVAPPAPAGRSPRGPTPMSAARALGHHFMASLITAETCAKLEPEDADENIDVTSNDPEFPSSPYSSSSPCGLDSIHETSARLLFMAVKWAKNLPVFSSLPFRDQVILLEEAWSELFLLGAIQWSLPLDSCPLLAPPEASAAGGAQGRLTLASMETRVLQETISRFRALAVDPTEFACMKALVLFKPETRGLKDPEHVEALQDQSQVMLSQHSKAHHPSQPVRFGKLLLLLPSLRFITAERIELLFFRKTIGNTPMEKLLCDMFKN
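Material: NR2E3–RetCOR corepressor complex / Incubation: Compound–protein incubation for 5 h at 4 °C / Dosing: compound at 4.8 µM, single dose / Detection: time-resolved FRET / Benchmarks: high control biotin, low control 0.6% DMSO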
Rev-erbA mod = modulators of Rev-erb alpha DNA binding, primary screen, biochemical, FITC-DNA, fluorescence polarization, uHTS. Rev-erbα–FITC-DNA binding, 90 min. activity, % at 10 µM. hit rate 0.79% among 370,000;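 active = activity above about 14%, limit read from the data; passing the limit was not always enough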;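 also: 0% = DMSO wells with 35 nM protein and 100% = DMSO wells with 750 nM protein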
PG9 Ab binder = binders of HIV-1 gp120 antibody PG9, primary screen, biochemical, TR-FRET. HIV-1 gp120 / PG9 antibody interaction. TR-FRET gp120-PG9 antibody binding. inhibition, % at 6.7 µM. hit rate 0.43% among 360,000; in the data active = inhibition above about 8.5%
VLA-4 inh = inhibition in human VLA-4 binding assay, primary screen, VLA-4 allosteric modulator project, MLPCN library, flow cytometry, VLA-4 expressing cells | Integrin alpha-4 (Homo sapiens), P13612 | ligand binding flow cytometry | inhibition, % (about 7 µM as worked out from the volumes in the protocol) | hit rate 0.2% among 330,000 | AID 2557, 2010; in the data active = inhibition above about 50%
NR2E3 ag-2 = NR2E3 agonists in two-hybrid cells, primary screen, cell-based, luminescence, CHO-S, Gal4-NCOR/VP16-NR2E3; luciferase; hit rate 0.35% among 360,000; inhibition of corepressor binding, % at 3.98 µM; Photoreceptor-specific nuclear receptor (Homo sapiens), Q9Y5X4;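 active = inhibition above the mean of all tested compounds plus 3 SD, cut at about 70% in these data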;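 also: 0% = DMSO with NR2E3 transfected cells and 100% = cells lacking NR2E3 construct; higher means lower luciferase signal from less NR2E3 corepressor binding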
Rev-erbA confirm = modulators of Rev-erb alpha DNA binding, confirmation, biochemical, FITC-DNA, fluorescence polarization, single point; 90 min; hit rate 61% among 3,000; activation, % at 25 µM; shares compounds with Rev-erbA mod; AID 1259319, 2017;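 active = activation at or above a set limit, or at least 3 SD above the negative control mean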;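 also: 0% = 35 nM protein with DMSO and 100% = 750 nM protein high control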
RORg counter = modulation of RORgamma DNA binding, dose response, counter-screen for Rev-erb alpha modulator project, biochemical, fluorescence polarization, FITC-DNA | shares compounds with Rev-erbA mod | purified RORgamma protein-FITC-DNA binding | IC50, µM | hit rate 8% among 910;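 active = Compounds whose fitted half-maximal concentration for disrupting protein-DNA binding is below 10 micromolar; the record names Rev-erb in its text, so the target is in doubt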
* = called active by the depositor; i = inactive; / = not tested or not shown.

SMILES | NR2E3 ag-1 | Rev-erbA mod | PG9 Ab binder | VLA-4 inh | NR2E3 ag-2 | Rev-erbA confirm | others
CCCCCn1c(SCC(=O)c2ccccc2)nc2cc(C(=O)NCC3CCCO3)ccc2c1=O (stereo not drawn) | / | 69* | -1 | / | -15 | 25*
COC(=O)c1ccc2nc(NC(=O)C3CCCCC3)sc2c1 | 4 | 17* | -3 | -1 | -105 | 19*
C=CCn1cnc2sc(C(=O)Nc3ccccc3OC)c(C)c2c1=O | -4 | -6 | -2 | 7 | -14 | /
CC(=O)Nc1ccc(C(=O)OCC(=O)Nc2c(F)cccc2F)cc1 | 0 | -6 | -2 | 3 | 8 | /
CC/C(=N\Nc1ccccc1[N+](=O)[O-])c1ccc(O)cc1 | -1 | 15* | -4 | -2 | -46 | -2
Fc1cccc2sc(Nc3nc4cc5c(cc4s3)OCCO5)nc12 | 3 | 34* | -2 | 9 | -57 | 35* | RORg counter=>40
COC(=O)CCC(=O)c1oc2ccc(Cl)cc2c1NC(=O)CCCN1C(=O)c2ccccc2C1=O | 2 | 41* | 1 | 1 | 7 | 28*
CCCn1c(N)c(C(=O)CSc2nc3ncc(Cl)cc3[nH]2)c(=O)n(C)c1=O | 4 | 66* | 3 | -10 | -13 | 17*
Cc1ccc(-n2c(SCC(=O)Nc3cccc(C)c3)nc3c(oc4ccccc43)c2=O)cc1 | -1 | 79* | -1 | -9 | / | 125* | RORg counter=>40
CCCCOC(=O)CSc1nc(N)c(C#N)c(-c2ccc(OCC)cc2)c1C#N | -3 | 49* | 0 | 34 | 2 | 36* | RORg counter=>40
CCN(CC)C(=O)CSc1nc2cc3c(cc2c(=O)n1Cc1ccc(OC)cc1)OCO3 | 4 | 31* | 0 | 0 | -12 | 38* | RORg counter=i
O[C@@H]1[C@@H](O)[C@H](n2c3ccc(Cl)cc3c3ccc4c5cc(Cl)ccc5[nH]c4c32)OC[C@H]1O | / | 2 | / | / | / | /
COc1ccc(C)c2sc(=NC(=O)c3cccc(N4C(=O)CCC4=O)c3)n(C)c12 | 0 | 43* | -2 | 7 | -15 | 23*
Cc1ccc(C(=O)N2CCN(c3ncccn3)CC2)cc1NC1=NC2CS(=O)(=O)CC2S1 (stereo not drawn) | 2 | 2 | -1 | -2 | -7 | /
Cc1cc(N(CCO)CCO)ccc1N=Nc1cc(F)ccc1F | -1 | 54* | -1 | 12 | -53 | 29*
Cc1nn2c(N3CCOCC3)cc(C(C)(C)C)nc2c1-c1ccc(Cl)cc1 | / | 30* | 0 | / | 10 | -5
S=c1[nH]nc(Cc2cccs2)n1-c1ccccc1 | 3 | -4 | -3 | -10 | -14 | /
COC(=O)N(C)C[C@H]1OCc2cn(nn2)CCCC(=O)N([C@H](C)CO)C[C@@H]1C | / | -9 | -1 | / | / | /
COc1ccc(C(=O)C2(C(=O)Nc3cc(C)cc(C)c3)CC(c3ccccc3C(F)(F)F)=NO2)cc1 (stereo not drawn) | / | 1 | / | / | / | /
O=C(COc1ccccc1)N=C1SC2CS(=O)(=O)CC2N1c1ccc(F)cc1 (stereo not drawn) | -1 | -1 | 1 | -8 | 2 | /
C[C@H]1CN(S(=O)C(C)(C)C)[C@@H](CCO)/C1=C\c1ccccc1 (stereo partly drawn) | / | 15* | 1 | / | -7 | -1
COC1=C[C@H](C(=O)NCc2ccccc2)[C@H](C)[C@@H](c2ccccc2)CC1=O | / | -3 | / | / | / | /
Cc1ccc(NC(=O)Cc2cccc(OC(F)(F)F)c2)c(S(=O)(=O)N2CCOCC2)c1 | / | -1 | / | / | / | /
COC(=O)c1cc(C#N)c(NCc2ccc(Cl)cc2Cl)nc1C | 2 | 24* | -1 | 34 | -4 | 7
CCOC(=O)/C=C/C(=O)Nc1ccc(S(=O)(=O)Nc2nccs2)cc1 | 1 | -2 | -1 | 13 | -3 | /
SMILES | NR2E3 ag-1 | Rev-erbA mod | PG9 Ab binder | VLA-4 inh | NR2E3 ag-2 | Rev-erbA confirm | others
COc1ccc(C(=O)Cn2cnc3ccccc3c2=O)cc1OC | 3 | -3 | 1 | 22 | -23 | /
Cc1ccc(NC(=O)OC2CCC23CCCCC3)cc1 (stereo not drawn) | / | 2 | / | / | / | /
CC(C)CCOc1cccc(OCC(=O)O)c1 | / | -4 | 2 | / | 5 | /
COc1ccc(C(=O)N=C2SC3CS(=O)(=O)CC3N2c2ccc(N(C)C)cc2)cc1OC (stereo not drawn) | 1 | 53* | -2 | 8 | 2 | 12
CN(C)S(=O)(=O)N1CCC(Oc2ccc(C(=O)N3C[C@@H]4CCC[C@H]3C4)cc2)CC1 | 1 | 0 | -3 | -4 | 26 | /
CC(=O)N1CCN(S(=O)(=O)c2ccc3c(c2)oc(=O)n3C)CC1 | / | 1 | / | / | / | /
Cc1ccc(Cn2cc(COC(=O)NCCc3c[nH]c4ccccc34)nn2)cc1 | / | -2 | / | / | / | /
Cc1cc(NC(=O)c2ccc(S(=O)(=O)N3CCOCC3)cc2)nc2c1c(=O)oc1ccccc12 | 2 | 36* | -2 | -6 | / | 16
CCOC(=O)c1c(-c2ccc(C)cc2)csc1NC1=NS(=O)(=O)c2ccccc21 | 7 | 37* | -1 | -2 | 5 | 20*
Cc1nc2ccc(NS(=O)(=O)c3ccc(F)cc3F)cc2s1 | 0 | -2 | -1 | -8 | 16 | /
OC(c1ccc(OCc2ccccc2)cc1)c1nnc(-c2ccccc2)o1 (stereo not drawn) | 1 | -1 | -1 | 6 | 41 | /
CN(C)c1ccc(C(C(=O)NCC2CCCO2)N(C(=O)c2snc(C(N)=O)c2N)c2ccccc2)cc1 (stereo not drawn) | -3 | 38* | -3 | -7 | -22 | 10
NNC(=O)c1ccc(CSc2cccc3cccnc23)cc1 | -3 | 3 | 0 | 5 | 2 | /
O=C(Nc1ccc(OC(F)(F)F)cc1)Nc1c(-c2ccccc2)nc2ncccn12 | / | 0 | / | / | / | /
O=C(Nc1ccccc1C(F)(F)F)OCCN1C(=O)CCC12CCC(c1ccccc1)CC2 (stereo not drawn) | / | 26* | / | / | / | 28* | RORg counter=>40
O=S(Cc1cc(Sc2ccccc2)nc(-c2ccccc2)n1)c1ccccc1 (stereo not drawn) | 6 | 25* | -2 | 4 | -49 | 16
COC(=O)[C@]12CCCCC=C1N(Cc1cccc3ccccc13)C(=O)[C@H](CC(=O)NCc1cccs1)C2 | / | 16* | 0 | / | -19 | 3
O=c1c2ccccc2n(Cc2ccno2)n1[C@@H](Cc1ccccc1)Cn1cc(-c2ccc(-c3ccccc3)cc2)nn1 | / | -2 | / | / | / | /
